The record followed here is ChEMBL document CHEMBL2203249, “Optimization of a small tropomyosin-related kinase B (TrkB) agonist 7,8-dihydroxyflavone active in mouse models of depression” (J Med Chem, 2012).

The source made the active and inactive calls. The calls are words filed in the database; no cut-off is given here.

Data set [1] is described as follows: AUC (infinity) in mouse at 3 mg/kg, iv by HPLC analysis. The data set is classed as ADME, organism-based. Also on record: time infinity, dose 3 mg/kg, route intravenous. The following applies: plasma. The procedure, abridged: (§1)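 Mice of 20–30 g, 6–8 weeks old, dosed i.v. or orally. Blood was drawn at 3, 10, 30, 60, 120, 240, 360 and 480 min into lithium-heparin tubes, spun at 2500 × g for 15 min at 4°C within 1 h and stored at −20°C. Plasma was analysed by HPLC, 3 mice per time point. AUC was calculated by the linear/log trapezoidal method.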

For data set [2], the target named is T1, CYP1A2 (Homo sapiens, UniProt P05177).
T1 sequence (P05177 whole entry): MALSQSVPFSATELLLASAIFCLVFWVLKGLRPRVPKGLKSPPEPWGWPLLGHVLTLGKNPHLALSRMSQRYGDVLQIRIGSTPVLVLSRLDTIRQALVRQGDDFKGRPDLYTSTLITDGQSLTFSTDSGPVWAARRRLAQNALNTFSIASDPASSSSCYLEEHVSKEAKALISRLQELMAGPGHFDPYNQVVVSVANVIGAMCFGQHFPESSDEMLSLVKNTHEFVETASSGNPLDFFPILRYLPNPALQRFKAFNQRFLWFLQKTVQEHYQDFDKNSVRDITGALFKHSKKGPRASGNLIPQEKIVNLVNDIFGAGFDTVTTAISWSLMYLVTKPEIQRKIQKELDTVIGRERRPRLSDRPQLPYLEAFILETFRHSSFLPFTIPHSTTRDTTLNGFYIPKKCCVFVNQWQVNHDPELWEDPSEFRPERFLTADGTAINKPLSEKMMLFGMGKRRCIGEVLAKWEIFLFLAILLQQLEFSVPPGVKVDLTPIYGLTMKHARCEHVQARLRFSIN
Description: Inhibition of CYP1A2 at 30 uM. Format: ADME. The procedure, abridged: (§2)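 CYP inhibition was tested at 3 and 30 μM and reported as percent inhibition. The assay was run by a contract lab.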

Data set [3] in a line: Volume of distribution at steady state in mouse at 3 mg/kg, iv by HPLC analysis. Format: ADME, organism-based. The arrangement: dose 3 mg/kg, route intravenous. The following applies: in vivo, read-out: Vdss. The gist of the method:
(§3)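 Mice (20–30 g, 6–8 weeks old) were dosed i.v. or orally. Blood was drawn into lithium-heparin tubes at 3, 10, 30, 60, 120, 240, 360 and 480 min, with 3 mice per time point. Plasma was separated at 2500 × g for 15 min at 4°C within 1 h and stored at −20°C. Samples were analysed by HPLC, and AUC was calculated by the linear/log trapezoidal method.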

Data set [4] in a line: AUC last in mouse at 3 mg/kg, iv by HPLC analysis. The data set is classed as ADME, organism-based. Also on record: time 0 - last, dose 3 mg/kg, route intravenous. The following applies: plasma. The gist of the method:
as §1

Data set [5] concerns the target T1, CYP1A2. The experiment in a line: Inhibition of CYP1A2 at 3 uM. The data set is classed as ADME. The procedure, abridged: as §2
Data set [6] can be described thus: Elimination half life in mouse at 10 mg/kg, po by HPLC analysis. The arrangement: dose 10 mg/kg, route oral. The data set is classed as ADME, organism-based. The conditions noted are these: in vivo, read-out: beta t1/2. The gist of the method: as §1
Data set [7] can be described thus: Total body clearance in mouse at 3 mg/kg, iv by HPLC analysis. Format: ADME, organism-based. Also on record: dose 3 mg/kg, route intravenous. The conditions noted are these: in vivo. The procedure, abridged:
as §3

A short description of data set [8]: Volume of distribution in mouse at 3 mg/kg, iv by HPLC analysis. Format: ADME, organism-based. Also on record: dose 3 mg/kg, route intravenous. The conditions noted are these: in vivo, read-out: Vz. The gist of the method: as §3
The nature of data set [9]: AUC last in mouse at 10 mg/kg, po by HPLC analysis. The arrangement: time 0 - last, dose 10 mg/kg, route oral. Format: ADME, organism-based. The conditions noted are these: plasma. The procedure, abridged: as §1
Data set [10] has as its target Voltage-gated inwardly rectifying potassium channel KCNH2 (Homo sapiens, UniProt Q12809). Description: Inhibition of human ERG.
Data set [11] can be described thus: Cmax in mouse at 10 mg/kg, po by HPLC analysis. Format: ADME, organism-based. The arrangement: dose 10 mg/kg, route oral. The conditions noted are these: in vivo. The procedure, abridged: as §1
Data set [12] has as its system Mus musculus. The experiment in a line: Agonist activity at TrkB receptor in C57BL/J6 mouse brain assessed as TrkB phosphorylation at tyrosine 816 in hippocampus at 2.5 mg/kg, po […] by Western blotting analysis. The arrangement: dose 2.5 mg/kg. Format: functional, organism-based. The procedure, abridged:
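Male C57BL/6J mice were gavaged with 2.5 mg/kg/day for 21 days, with saline vehicle controls. Hippocampus was collected after the behavioural tests, and BrdU at 100 mg/kg i.p. was given 2 h before sacrifice. Lysates were immunoblotted for p-TrkB, total TrkB and p-Akt, and the p-TrkB/TrkB ratio was determined. Two replicate experiments, Student's t-test.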
A general note: A western blot detects proteins with antibodies after separation by electrophoresis.

The subject of data set [13] is Mus musculus. The experiment in a line: Agonist activity at TrkB receptor in C57BL/J6 mouse brain assessed as TrkB phosphorylation at tyrosine 816 in hippocampus at 2.5 mg/kg, po administered qd for 21 days by immunoblotting analysis.
The nature of data set [14]: Tmax in mouse at 10 mg/kg, po by HPLC analysis. Also on record: dose 10 mg/kg, route oral. The following applies: in vivo. Format: ADME, organism-based. The procedure, abridged:
as §3

In data set [15] the test system is Mus musculus. The experiment in a line: Bioavailability in mouse at 10 mg/kg by HPLC analysis. The following applies: in vivo. The data set is classed as ADME, organism-based. The procedure, abridged:
as §1

A short description of data set [16]: Metabolic stability in human liver microsomes assessed as remaining parent compound at 1 uM after 1 hr in the presence of […]. Format: ADME, Microsome. The following applies: read-out: Stability. The gist of the method:
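Human liver microsomes were incubated with test compound at 1 μM for 1 h. Percent parent remaining was measured with cofactor and in a cofactor-free control. The work was done by a contract lab.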

Data set [17] can be described thus: Elimination half life in mouse at 3 mg/kg, iv by HPLC analysis. Format: ADME, organism-based. Also on record: dose 3 mg/kg, route intravenous. The following applies: in vivo, read-out: beta t1/2. The gist of the method:
as §1

The nature of data set [18]: AUC (infinity) in mouse at 10 mg/kg, po by HPLC analysis. Format: ADME, organism-based. Also on record: time infinity, dose 10 mg/kg, route oral. The conditions noted are these: plasma. The procedure, abridged: as §1

Sequence of Voltage-gated inwardly rectifying potassium channel KCNH2 (Q12809 whole entry): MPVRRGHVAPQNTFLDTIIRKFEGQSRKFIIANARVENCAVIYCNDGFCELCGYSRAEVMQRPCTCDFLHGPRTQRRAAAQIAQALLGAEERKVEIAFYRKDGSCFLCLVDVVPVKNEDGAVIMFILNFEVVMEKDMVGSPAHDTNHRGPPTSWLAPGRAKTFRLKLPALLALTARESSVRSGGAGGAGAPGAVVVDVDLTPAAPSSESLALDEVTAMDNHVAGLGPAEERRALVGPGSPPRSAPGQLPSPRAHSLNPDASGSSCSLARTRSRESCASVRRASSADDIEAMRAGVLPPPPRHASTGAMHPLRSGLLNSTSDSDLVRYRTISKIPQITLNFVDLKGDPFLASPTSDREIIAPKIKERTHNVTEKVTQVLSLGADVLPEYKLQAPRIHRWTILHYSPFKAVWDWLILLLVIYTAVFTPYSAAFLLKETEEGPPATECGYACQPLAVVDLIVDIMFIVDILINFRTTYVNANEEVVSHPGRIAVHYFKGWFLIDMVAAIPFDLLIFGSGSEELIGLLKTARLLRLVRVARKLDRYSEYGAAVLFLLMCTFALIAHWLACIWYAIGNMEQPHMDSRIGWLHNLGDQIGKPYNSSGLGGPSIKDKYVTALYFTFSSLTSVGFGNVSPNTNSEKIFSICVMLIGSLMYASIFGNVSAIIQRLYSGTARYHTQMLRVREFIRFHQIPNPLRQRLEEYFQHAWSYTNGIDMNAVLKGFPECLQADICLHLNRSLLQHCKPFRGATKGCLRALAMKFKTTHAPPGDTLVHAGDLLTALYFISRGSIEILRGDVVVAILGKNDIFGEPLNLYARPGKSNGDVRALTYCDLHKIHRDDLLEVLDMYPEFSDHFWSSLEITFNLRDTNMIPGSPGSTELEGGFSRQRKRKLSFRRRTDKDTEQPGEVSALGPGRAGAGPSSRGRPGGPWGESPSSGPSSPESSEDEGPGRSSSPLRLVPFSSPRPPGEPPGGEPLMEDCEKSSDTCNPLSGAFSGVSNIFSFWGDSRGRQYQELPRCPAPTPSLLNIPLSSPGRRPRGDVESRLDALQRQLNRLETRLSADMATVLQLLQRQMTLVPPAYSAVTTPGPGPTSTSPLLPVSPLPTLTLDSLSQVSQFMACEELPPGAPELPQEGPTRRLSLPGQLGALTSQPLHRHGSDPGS

The AUC(0-inf) is the area under the concentration-time curve extrapolated to infinity. Read a high AUC(0-inf) as more exposure. One may read the inhibition as the share of the control response that was lost under treatment. What is called AUC(0-t) is exposure summed from dosing to a finite time, without extrapolation to infinity. Low values mean less exposure, high ones more exposure. Usually clearance stands for a measure of how efficiently the substance is removed, as volume per time. Low readings indicate a low capacity for elimination, high ones a high capacity for elimination. The Cmax is the highest concentration seen after dosing. A word on the Tmax: it is the time from dosing to the highest level. For `Cc1nc2ccc3c(=O)cc(-c4ccc(N5CCCC5)cc4)oc3c2[nH]1`, the area under the curve AUC(0-inf) is 320 ng·h/mL in data set [1] and 21.6 ng·h/mL in data set [18]. This compound yielded an inhibition at 30 µM in [2] of 66.1%. Also, the Vd worked out at 10 L/kg in data set [3] and 23.1 L/kg in data set [8]. Also, the values for the AUC(0-t) in [4] and in data set [9] were 312 ng·h/mL and 19.1 ng·h/mL, respectively. For the same compound, the inhibition at 3 µM in data set [5] came out at 27.3%. Besides, the half-life in data set [6] stood at 58 min; in data set [17], 103 min. The same compound registered a clearance in data set [7] of 156 mL/min/kg. For the same compound, in data set [10], the “inhibition (INH)” value is recorded as “Not Active”. In [11], this compound showed a Cmax of 7 ng/mL. Besides, the outcome in [12] and in data set [13] was Active. In data set [14], the Tmax was 2 h. In addition, in data set [15], the F was 2%. Also, the remaining at 1 h, 1 µM in data set [16] amounted to 25.4%.

The compound `O=c1cc(-c2ccc(N3CCCC3)cc2)oc2c1ccc1cc[nH]c12` displayed an inhibition at 30 µM in data set [2] of 75.9%. In addition, the result in data set [12] and in data set [13] was Active. The remaining at 1 h, 1 µM in [16] was found to be 1.2%.
